Source: ChEMBL document CHEMBL1155468, “Syntheses and evaluation of anticonvulsant profile and teratogenicity of novel amide derivatives of branched aliphatic carboxylic acids with 4-aminobenzensulfonamide” (J Med Chem, 2010)
Active and inactive are the calls of the source. No cut-off for these calls is given here.

Experiments:
Mus musculus [1] = assay: Anticonvulsant activity in CF1 albino mouse assessed as inhibition of subcutaneous pentylenetetrazole-induced seizures at 30 mg/kg, ip after 0.5 hrs; format: functional, organism-based; set-up: dose 30 mg/kg
Summary of the method: (§1)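 Adult male CF no. 1 albino mice (18-25 g) dosed ip with compound suspended in 0.5% methylcellulose (0.01 mL/g). Convulsant: pentylenetetrazol dissolved in 0.9% saline as a 0.85% solution for mice, given subcutaneously.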

Mus musculus [2] = assay: Anticonvulsant activity in CF1 albino mouse assessed as inhibition of subcutaneous pentylenetetrazole-induced seizures at 100 mg/kg, ip after 0.5 hrs; format: functional, organism-based; set-up: dose 100 mg/kg; summary of the method: as §1
Mus musculus [3] = assay: Anticonvulsant activity in CF1 albino mouse assessed as inhibition of subcutaneous pentylenetetrazole-induced seizures at 300 mg/kg, ip after 0.5 hrs; format: functional, organism-based; set-up: dose 300 mg/kg; summary of the method: as §1
Mus musculus [4] = assay: Anticonvulsant activity in CF1 albino mouse assessed as inhibition of subcutaneous pentylenetetrazole-induced seizures at 30 mg/kg, ip after 4 hrs; format: functional, organism-based; set-up: dose 30 mg/kg; summary of the method: as §1
Mus musculus [5] = assay: Anticonvulsant activity in CF1 albino mouse assessed as inhibition of subcutaneous pentylenetetrazole-induced seizures at 100 mg/kg, ip after 4 hrs; format: functional, organism-based; set-up: dose 100 mg/kg; summary of the method: as §1
Mus musculus [6] = assay: Teratogenic effect in SWV mouse assessed as resorptions at 486 mg/kg, ip administered on morning of day 8 of gestation; format: toxicity, organism-based; set-up: dose 486 mg/kg, route intraperitoneal; settings: in vivo
Summary of the method: (§2)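 SWV inbred mice: two-month-old nulligravid females mated overnight with males and checked for vaginal plugs next morning; gestation onset taken as 10 p.m. the previous night. On gestation day 8.5 each dam got one ip injection, 0.55–2.7 mmol/kg, in 25% aqueous Cremophor EL (vehicle controls dosed alike), 10 μL/g body weight. Litters and implants tallied; resorptions and live fetuses reported as counts with percentages.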

Mus musculus [7] = assay: Teratogenic effect in SWV mouse assessed as resorptions at 294 mg/kg, ip administered on morning of day 8 of gestation; format: toxicity, organism-based; set-up: dose 294 mg/kg, route intraperitoneal; settings: in vivo; summary of the method: as §2
Mus musculus [8] = assay: Teratogenic effect in SWV mouse assessed as resorptions at 148 mg/kg, ip administered on morning of day 8 of gestation; format: toxicity, organism-based; set-up: dose 148 mg/kg, route intraperitoneal; settings: in vivo; summary of the method: as §2
Mus musculus [9] = assay: Teratogenic effect in SWV mouse assessed as fetuses with neural tube deffects at 486 mg/kg, ip administered on morning of day 8 of gestation; format: toxicity, organism-based; set-up: dose 486 mg/kg, route intraperitoneal; settings: in vivo
Summary of the method: (§3)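 Two-month-old nulligravid SWV females were mated overnight and checked for vaginal plugs the next morning; gestation onset was set at 10 p.m. the previous night. On gestation day 8.5, each dam received a single ip injection (0.55-2.7 mmol/kg range) or vehicle (25% aqueous Cremophor EL) at 10 μL/g body weight. Litters were scored for implants, resorptions, live and dead fetuses, and fetuses with neural tube defects.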

Mus musculus [10] = assay: Teratogenic effect in SWV mouse assessed as fetuses with neural tube deffects at 294 mg/kg, ip administered on morning of day 8 of gestation; format: toxicity, organism-based; set-up: dose 294 mg/kg, route intraperitoneal; settings: in vivo; summary of the method: as §3
Mus musculus [11] = assay: Teratogenic effect in SWV mouse assessed as live fetuses at 486 mg/kg, ip administered on morning of day 8 of gestation; format: toxicity, organism-based; set-up: dose 486 mg/kg, route intraperitoneal; settings: in vivo; summary of the method: as §2
Mus musculus [12] = assay: Teratogenic effect in SWV mouse assessed as live fetuses at 294 mg/kg, ip administered on morning of day 8 of gestation; format: toxicity, organism-based; set-up: dose 294 mg/kg, route intraperitoneal; settings: in vivo; summary of the method: as §3
Mus musculus [13] = assay: Teratogenic effect in SWV mouse assessed as live fetuses at 148 mg/kg, ip administered on morning of day 8 of gestation; format: toxicity, organism-based; set-up: dose 148 mg/kg, route intraperitoneal; settings: in vivo; summary of the method: as §3
Mus musculus [14] = assay: Anticonvulsant activity in CF1 albino mouse assessed as inhibition of maximal electroshock-induced seizures at 30 mg/kg, ip after 0.5 hrs; format: functional, organism-based; set-up: dose 30 mg/kg
Summary of the method: (§4)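 Test compounds suspended in 0.5% methylcellulose and given ip to adult male CF no. 1 albino mice (18-25 g) at 0.01 mL/g body weight before maximal electroshock challenge.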

Mus musculus [15] = assay: Anticonvulsant activity in CF1 albino mouse assessed as inhibition of maximal electroshock-induced seizures at 30 mg/kg, ip after 4 hrs; format: functional, organism-based; set-up: dose 30 mg/kg; summary of the method: as §4
Mus musculus [16] = assay: Anticonvulsant activity in CF1 albino mouse assessed as inhibition of maximal electroshock-induced seizures at 300 mg/kg, ip after 4 hrs; format: functional, organism-based; set-up: dose 300 mg/kg; summary of the method: as §4
Mus musculus [17] = assay: Anticonvulsant activity in CF1 albino mouse assessed as inhibition of subcutaneous pentylenetetrazole-induced seizures at 300 mg/kg, ip after 4 hrs; format: functional, organism-based; set-up: dose 300 mg/kg; summary of the method: as §1
Mus musculus [18] = assay: Neurotoxicity in CF1 albino mouse assessed as motor impairment at 30 mg/kg, ip after 0.5 hrs; format: toxicity, organism-based; set-up: dose 30 mg/kg, route intraperitoneal; settings: in vivo
Mus musculus [19] = assay: Neurotoxicity in CF1 albino mouse assessed as motor impairment at 100 mg/kg, ip after 0.5 hrs; format: toxicity, organism-based; set-up: dose 100 mg/kg, route intraperitoneal; settings: in vivo
Mus musculus [20] = assay: Neurotoxicity in CF1 albino mouse assessed as motor impairment at 300 mg/kg, ip after 0.5 hrs; format: toxicity, organism-based; set-up: dose 300 mg/kg, route intraperitoneal; settings: in vivo
Mus musculus [21] = assay: Neurotoxicity in CF1 albino mouse assessed as motor impairment at 30 mg/kg, ip after 4 hrs; format: toxicity, organism-based; set-up: dose 30 mg/kg, route intraperitoneal; settings: in vivo
Mus musculus [22] = assay: Neurotoxicity in CF1 albino mouse assessed as motor impairment at 100 mg/kg, ip after 4 hrs; format: toxicity, organism-based; set-up: dose 100 mg/kg, route intraperitoneal; settings: in vivo
Mus musculus [23] = assay: Neurotoxicity in CF1 albino mouse assessed as motor impairment at 300 mg/kg, ip after 4 hrs; format: toxicity, organism-based; set-up: dose 300 mg/kg, route intraperitoneal; settings: in vivo
Rattus norvegicus [24] = organism: Rattus norvegicus; assay: Protective index, ratio of TD50 for rat to ED50 for maximal electroshock-induced rat seizure model
Rattus norvegicus [25] = assay: Neurotoxicity in Sprague-Dawley rat assessed as motor impairment at 30 mg/kg, po after 0.25 to 4 hrs; settings: in vivo
Rattus norvegicus [26] = assay: Anticonvulsant activity in po dosed rat assessed as inhibition of maximal electroshock-induced seizures
Rattus norvegicus [27] = assay: Anticonvulsant activity in Sprague-Dawley rat assessed as inhibition of maximal electroshock-induced seizures at 30 mg/kg, po after 2 hrs
Rattus norvegicus [28] = assay: Anticonvulsant activity in Sprague-Dawley rat assessed as inhibition of maximal electroshock-induced seizures at 30 mg/kg, po after 4 hrs
Mus musculus [29] = assay: Teratogenic effect in SWV mouse assessed as fetuses with neural tube deffects at 148 mg/kg, ip administered on morning of day 8 of gestation; format: toxicity, organism-based; set-up: dose 148 mg/kg, route intraperitoneal; settings: in vivo; summary of the method: as §3
Mus musculus [30] = assay: Anticonvulsant activity in CF1 albino mouse assessed as inhibition of maximal electroshock-induced seizures at 100 mg/kg, ip after 0.5 hrs; format: functional, organism-based; set-up: dose 100 mg/kg; summary of the method: as §4
Mus musculus [31] = assay: Anticonvulsant activity in CF1 albino mouse assessed as inhibition of maximal electroshock-induced seizures at 300 mg/kg, ip after 0.5 hrs; format: functional, organism-based; set-up: dose 300 mg/kg; summary of the method: as §4
Mus musculus [32] = assay: Anticonvulsant activity in CF1 albino mouse assessed as inhibition of maximal electroshock-induced seizures at 100 mg/kg, ip after 4 hrs; format: functional, organism-based; set-up: dose 100 mg/kg; summary of the method: as §4
Rattus norvegicus [33] = assay: Anticonvulsant activity in Sprague-Dawley rat assessed as inhibition of maximal electroshock-induced seizures at 30 mg/kg, po after 1 hr
Rattus norvegicus [34] = assay: Anticonvulsant activity in Sprague-Dawley rat assessed as inhibition of maximal electroshock-induced seizures at 30 mg/kg, po after 30 mins
Mus musculus [35] = assay: Teratogenic effect in SWV mouse assessed as resorptions at 729 mg/kg, ip administered on morning of day 8 of gestation; format: toxicity, organism-based; set-up: dose 729 mg/kg, route intraperitoneal; settings: in vivo; summary of the method: as §2
Mus musculus [36] = assay: Teratogenic effect in SWV mouse assessed as live fetuses at 729 mg/kg, ip administered on morning of day 8 of gestation; format: toxicity, organism-based; set-up: dose 729 mg/kg, route intraperitoneal; settings: in vivo; summary of the method: as §2

SMILES: CC(C)(C)CC(=O)Nc1ccc(S(N)(=O)=O)cc1
- Activity (Mus musculus [1]): inactive
- Activity (Mus musculus [2]): inactive
- Activity (Mus musculus [3]): inactive
- Activity (Mus musculus [4]): inactive
- Activity (Mus musculus [5]): inactive
- Activity (Mus musculus [6]): 8.9%
- Activity (Mus musculus [7]): 8.4%
- Activity (Mus musculus [8]): 8.6%
- Activity (Mus musculus [9]): 15%
- Activity (Mus musculus [10]): 3.7%
- Activity (Mus musculus [11]): 91.1%
- Activity (Mus musculus [12]): 91.6%
- Activity (Mus musculus [13]): 91.4%
- Activity (Mus musculus [14]): inactive
- Activity (Mus musculus [15]): inactive
- Activity (Mus musculus [16]): Active
- Activity (Mus musculus [17]): inactive
- Activity (Mus musculus [18]): Non-toxic
- Activity (Mus musculus [19]): Non-toxic
- Activity (Mus musculus [20]): Non-toxic
- Activity (Mus musculus [21]): Non-toxic
- Activity (Mus musculus [22]): Non-toxic
- Activity (Mus musculus [23]): Non-toxic
- Ratio TD50/ED50 (Rattus norvegicus [24]): >53.2
- Activity (Rattus norvegicus [25]): Non-toxic
- ED50 (Rattus norvegicus [26]): 9.4 mg/kg
- Activity (Rattus norvegicus [27]): Active
- Activity (Rattus norvegicus [28]): Active

SMILES: CCC(C)CC(=O)Nc1ccc(S(N)(=O)=O)cc1 (centres undefined)
- Activity (Mus musculus [1]): inactive
- Activity (Mus musculus [2]): inactive
- Activity (Mus musculus [3]): inactive
- Activity (Mus musculus [4]): inactive
- Activity (Mus musculus [5]): inactive
- Activity (Mus musculus [6]): 68%
- Activity (Mus musculus [7]): 32.5%
- Activity (Mus musculus [8]): 10.6%
- Activity (Mus musculus [9]): 9.4%
- Activity (Mus musculus [10]): 9.9%
- Activity (Mus musculus [29]): 1.1%
- Activity (Mus musculus [11]): 32%
- Activity (Mus musculus [12]): 67.5%
- Activity (Mus musculus [13]): 89.4%
- Activity (Mus musculus [14]): inactive
- Activity (Mus musculus [30]): inactive
- Activity (Mus musculus [31]): inactive
- Activity (Mus musculus [15]): inactive
- Activity (Mus musculus [32]): inactive
- Activity (Mus musculus [16]): inactive
- Activity (Mus musculus [17]): inactive
- Activity (Mus musculus [18]): Non-toxic
- Activity (Mus musculus [19]): Non-toxic
- Activity (Mus musculus [20]): Non-toxic
- Activity (Mus musculus [21]): Non-toxic
- Activity (Mus musculus [22]): Non-toxic
- Activity (Mus musculus [23]): Non-toxic
- Ratio TD50/ED50 (Rattus norvegicus [24]): >30.4
- Activity (Rattus norvegicus [25]): Non-toxic
- ED50 (Rattus norvegicus [26]): 16.4 mg/kg
- Activity (Rattus norvegicus [33]): Active
- Activity (Rattus norvegicus [27]): Active
- Activity (Rattus norvegicus [28]): Active
- Activity (Rattus norvegicus [34]): Active

SMILES: CCCC(C)C(=O)Nc1ccc(S(N)(=O)=O)cc1 (centres undefined)
- Activity (Mus musculus [1]): inactive
- Activity (Mus musculus [2]): inactive
- Activity (Mus musculus [3]): inactive
- Activity (Mus musculus [4]): inactive
- Activity (Mus musculus [5]): inactive
- Activity (Mus musculus [35]): 92.5%
- Activity (Mus musculus [6]): 58.3%
- Activity (Mus musculus [7]): 34.8%
- Activity (Mus musculus [8]): 10%
- Activity (Mus musculus [9]): 17%
- Activity (Mus musculus [10]): 5.6%
- Activity (Mus musculus [29]): 3.2%
- Activity (Mus musculus [36]): 7.5%
- Activity (Mus musculus [11]): 41.7%
- Activity (Mus musculus [12]): 65.2%
- Activity (Mus musculus [13]): 90%
- Activity (Mus musculus [14]): inactive
- Activity (Mus musculus [30]): inactive
- Activity (Mus musculus [31]): Active
- Activity (Mus musculus [15]): inactive
- Activity (Mus musculus [16]): Active
- Activity (Mus musculus [17]): inactive
- Activity (Mus musculus [18]): Non-toxic
- Activity (Mus musculus [19]): Non-toxic
- Activity (Mus musculus [20]): Non-toxic
- Activity (Mus musculus [21]): Non-toxic
- Activity (Mus musculus [22]): Non-toxic
- Activity (Mus musculus [23]): Non-toxic
- ED50 (Rattus norvegicus [26]): 10.8 mg/kg
- Activity (Rattus norvegicus [33]): Active
- Activity (Rattus norvegicus [27]): Active
- Activity (Rattus norvegicus [28]): Active
